# Measurements taken from ChEMBL document CHEMBL4004857, “Synthesis and biological evaluation of novel pyrazolic chalcone derivatives as novel hepatocellular carcinoma therapeutics” (Eur J Med Chem, 2017).
# Active and inactive are the calls of the source. No cut-off for these calls is given here.
# Legend:
# Huh-7 [1] = assay: Cytotoxicity against human HuH7 cells assessed as growth inhibition after 72 hrs by SRB assay; format: functional, cell-based; details: Huh-7, 72 h
# In short: (§1)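 Cells seeded at 2000–3000 per well and grown 24 h at 37C, then treated in triplicate with compounds dissolved in DMSO over a 40–0.3 range for 72 h. Cells were fixed with 10% TCA for 1 h, stained with 0.4% SRB in 1% acetic acid, washed with 1% acetic acid and air-dried. Bound dye was solubilized in 10 mM Tris base and read at 515 nm. % inhibition and IC50 were calculated against DMSO-only controls.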
# MCF7 = assay: Cytotoxicity against human MCF7 cells assessed as growth inhibition after 72 hrs by SRB assay; format: functional, cell-based; details: MCF7, 72 h; in short: as §1
# HCT-116 = assay: Cytotoxicity against human HCT116 cells assessed as growth inhibition after 72 hrs by SRB assay; format: functional, cell-based; details: HCT-116, 72 h; in short: as §1
# Homo sapiens = species on record: Homo sapiens; assay: Inhibition of tubulin polymerization (unknown origin)
# HepG2 [2] = assay: Cytotoxicity against human HepG2 cells assessed as growth inhibition after 72 hrs by SRB assay; format: functional, cell-based; details: HepG2, 72 h; in short: as §1
# Mahlavu [3] = assay: Cytotoxicity against human Mahlavu cells assessed as growth inhibition after 72 hrs by SRB assay; format: functional, cell-based; in short: as §1
# SNU-475 [4] = assay: Cytotoxicity against human SNU475 cells assessed as growth inhibition after 72 hrs by SRB assay; format: functional, cell-based; details: SNU-475, 72 h; in short: as §1
# MCF-12A = assay: Cytotoxicity against human MCF12A cells assessed as growth inhibition after 72 hrs by SRB assay; format: cell-based; in short: as §1
# MRC5 = assay: Cytotoxicity against human MRC5 cells assessed as growth inhibition after 72 hrs by SRB assay; format: cell-based; details: Homo sapiens, MRC5, 72 h; read-out: IC50; in short: as §1
# Huh-7 [5] = assay: Growth inhibition of human HuH7 cells at cytotoxic IC100 measured every 10 mins for first 24 hrs and every 30 mins for remaining 48 hrs by RT-CES analysis; format: functional, cell-based
# HepG2 [6] = assay: Growth inhibition of human HepG2 cells at cytotoxic IC100 measured every 10 mins for first 24 hrs and every 30 mins for remaining 48 hrs by RT-CES analysis; format: functional, cell-based
# Mahlavu [7] = assay: Growth inhibition of human Mahlavu cells at cytotoxic IC100 measured every 10 mins for first 24 hrs and every 30 mins for remaining 48 hrs by RT-CES analysis; format: functional, cell-based
# SNU-475 [8] = assay: Growth inhibition of human SNU475 cells at cytotoxic IC100 measured every 10 mins for first 24 hrs and every 30 mins for remaining 48 hrs by RT-CES analysis; format: functional, cell-based
# HepG2 [9] = assay: Induction of apoptosis in human HepG2 cells assessed as condensed nuclei at cytotoxic IC100 measured after 48 hrs by DAPI/Annexin-V-Fluos staining based fluorescent microscopic method; format: functional, cell-based
# In short: (§2)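 Cells on coverslips were treated after 24 h in culture and stained 48 h later with Annexin-V-Fluos plus DAPI nuclear stain. Cells were then examined by fluorescence microscopy for Annexin V-positive cells with condensed nuclei.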
# HepG2 [10] = assay: Induction of apoptosis in human HepG2 cells assessed as condensed nuclei at cytotoxic IC100 measured after 72 hrs by light microscopic method; format: functional, cell-based
# SNU-475 [11] = assay: Induction of apoptosis in human SNU475 cells assessed as condensed nuclei at cytotoxic IC100 measured after 72 hrs by light microscopic method; format: functional, cell-based
# SNU-475 [12] = assay: Induction of apoptosis in human SNU475 cells assessed as condensed nuclei at cytotoxic IC100 measured after 48 hrs by DAPI/Annexin-V-Fluos staining based fluorescent microscopic method; format: functional, cell-based; in short: as §2
# SNU-475 [13] = assay: Induction of apoptosis in human SNU475 cells assessed as PARP cleavage at cytotoxic IC100 measured after 24 hrs by Western blot method; format: functional, cell-based
# HepG2 [14] = assay: Induction of apoptosis in human HepG2 cells assessed as PARP cleavage at cytotoxic IC100 measured after 24 hrs by Western blot method; format: functional, cell-based
# HepG2 [15] = assay: Induction of apoptosis in human HepG2 cells assessed as accumulation at G2/M phase at cytotoxic IC100 measured after 48 hrs by propidium iodide staining based flow cytometry; format: functional, cell-based
# In short: (§3)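 After 24, 48 and 72 h, cells were fixed in ice-cold 70% ethanol for 3 h, stained with propidium iodide, and cell-cycle distribution was read on a MUSE Cell Analyzer.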
# HepG2 [16] = assay: Induction of apoptosis in human HepG2 cells assessed as accumulation at subG1 phase at cytotoxic IC100 measured after 72 hrs by propidium iodide staining based flow cytometry; format: functional, cell-based; in short: as §3
# SNU-475 [17] = assay: Induction of apoptosis in human SNU475 cells assessed as accumulation at G2/M phase at cytotoxic IC100 measured after 48 hrs by propidium iodide staining based flow cytometry; format: functional, cell-based; in short: as §3
# SNU-475 [18] = assay: Induction of apoptosis in human SNU475 cells assessed as accumulation at subG1 phase at cytotoxic IC100 measured after 72 hrs by propidium iodide staining based flow cytometry; format: functional, cell-based; in short: as §3
# HepG2 [19] = assay: Induction of apoptosis in human HepG2 cells assessed as decrease in CDK expression level at cytotoxic IC100 measured after 24 hrs by Western blot method; format: functional; design: scale not given: the % may be the effect or the level left
# SNU-475 [20] = assay: Induction of apoptosis in human SNU475 cells assessed as decrease in CDK expression level at cytotoxic IC100 measured after 24 hrs by Western blot method; format: functional, cell-based
# [21] = molecular target: G2/mitotic-specific cyclin-B1 (Homo sapiens) (UniProt P14635); assay: Inhibition of Cyclin B1 phosphorylation at Ser147 residue in human HepG2 cells at cytotoxic IC100 measured after 24 hrs by Western blot method; format: cell-based
# HepG2 [22] = assay: Induction of apoptosis in human HepG2 cells assessed as decrease in cyclin B1 protein expression level at cytotoxic IC100 measured after 24 hrs by Western blot method; format: functional, cell-based
# HepG2 [23] = assay: Increase in p21 protein expression in human HepG2 cells at cytotoxic IC100 measured after 24 hrs by Western blot method relative to control; format: functional
# SNU-475 [24] = assay: Increase in p21 protein expression in human SNU475 cells at cytotoxic IC100 measured after 24 hrs by Western blot method relative to control; format: functional
# [25] = molecular target: T1, Retinoblastoma-associated protein (Homo sapiens) (UniProt P06400); assay: Inhibition of retinoblastoma phosphorylation in human HepG2 cells at cytotoxic IC100 measured after 24 hrs by Western blot method; format: cell-based
# T1 sequence (whole entry): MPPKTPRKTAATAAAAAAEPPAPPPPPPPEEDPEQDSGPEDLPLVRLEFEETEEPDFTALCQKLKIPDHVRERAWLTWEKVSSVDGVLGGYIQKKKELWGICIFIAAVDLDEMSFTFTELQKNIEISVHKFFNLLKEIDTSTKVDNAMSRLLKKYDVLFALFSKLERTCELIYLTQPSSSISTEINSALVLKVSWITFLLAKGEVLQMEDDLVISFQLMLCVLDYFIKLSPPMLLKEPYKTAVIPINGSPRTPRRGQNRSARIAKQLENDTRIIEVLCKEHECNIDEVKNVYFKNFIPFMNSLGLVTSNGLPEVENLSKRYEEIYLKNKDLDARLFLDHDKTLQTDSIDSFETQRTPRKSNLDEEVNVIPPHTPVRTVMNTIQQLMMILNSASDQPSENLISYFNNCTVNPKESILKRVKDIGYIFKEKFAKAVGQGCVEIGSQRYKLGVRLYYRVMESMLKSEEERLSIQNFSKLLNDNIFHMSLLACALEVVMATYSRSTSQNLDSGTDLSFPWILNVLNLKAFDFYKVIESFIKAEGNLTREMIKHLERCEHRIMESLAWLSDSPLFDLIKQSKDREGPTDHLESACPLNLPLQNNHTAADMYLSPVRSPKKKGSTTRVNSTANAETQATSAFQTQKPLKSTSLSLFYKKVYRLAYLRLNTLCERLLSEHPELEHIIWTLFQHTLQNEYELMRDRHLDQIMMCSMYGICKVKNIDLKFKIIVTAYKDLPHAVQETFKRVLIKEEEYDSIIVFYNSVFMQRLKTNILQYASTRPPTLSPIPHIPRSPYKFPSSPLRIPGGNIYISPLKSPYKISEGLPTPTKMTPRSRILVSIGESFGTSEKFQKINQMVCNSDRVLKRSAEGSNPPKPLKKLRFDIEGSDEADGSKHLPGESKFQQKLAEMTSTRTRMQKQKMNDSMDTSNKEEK
# [26] = molecular target: T1, Retinoblastoma-associated protein (Homo sapiens); assay: Inhibition of retinoblastoma phosphorylation in human SNU475 cells at cytotoxic IC100 measured after 24 hrs by Western blot method; format: cell-based
# Chain of G2/mitotic-specific cyclin-B1 (Homo sapiens) (P14635 whole entry): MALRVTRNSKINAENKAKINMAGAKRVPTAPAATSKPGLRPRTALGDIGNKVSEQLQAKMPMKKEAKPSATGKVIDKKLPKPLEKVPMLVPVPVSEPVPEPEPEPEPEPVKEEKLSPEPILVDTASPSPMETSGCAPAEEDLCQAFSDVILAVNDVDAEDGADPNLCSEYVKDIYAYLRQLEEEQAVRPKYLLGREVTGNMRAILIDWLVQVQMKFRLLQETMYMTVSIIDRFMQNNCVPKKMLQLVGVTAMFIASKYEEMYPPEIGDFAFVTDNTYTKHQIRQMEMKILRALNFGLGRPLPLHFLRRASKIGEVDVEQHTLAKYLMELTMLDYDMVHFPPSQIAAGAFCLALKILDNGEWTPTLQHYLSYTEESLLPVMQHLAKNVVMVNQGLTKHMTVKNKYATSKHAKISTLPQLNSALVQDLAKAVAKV
structure (smiles),measurement,setting,value
COc1cc(OC)c(C(=O)/C=C/c2cn(-c3ccccc3)nc2-c2cccnc2)c(OC)c1,IC50,Huh-7 [1],500 nM
same,IC50,MCF7,1000 nM
same,IC50,HCT-116,300 nM
same,inhibition,Homo sapiens,inactive
same,IC50,HepG2 [2],1.4 µM
same,IC50,Mahlavu [3],1100 nM
same,IC50,SNU-475 [4],800 nM
same,IC50,MCF-12A,1200 nM
same,IC50,MRC5,1300 nM
same,growth inhibition (GI),Huh-7 [5],Active
same,growth inhibition (GI),HepG2 [6],Active
same,growth inhibition (GI),Mahlavu [7],Active
same,growth inhibition (GI),SNU-475 [8],Active
same,Activity,HepG2 [9],Active
same,Activity,HepG2 [10],Active
same,Activity,SNU-475 [11],Active
same,Activity,SNU-475 [12],Active
same,Activity,SNU-475 [13],Active
same,Activity,HepG2 [14],Active
same,Activity,HepG2 [15],Active
same,Activity,HepG2 [16],Active
same,Activity,SNU-475 [17],Active
same,Activity,SNU-475 [18],Active
COc1ccc(OC)c(C(=O)/C=C/c2cn(-c3ccccc3)nc2-c2cccnc2)c1,IC50,Huh-7 [1],1300 nM
same,IC50,MCF7,1500 nM
same,IC50,HCT-116,1000 nM
same,inhibition,Homo sapiens,inactive
same,IC50,HepG2 [2],3.4 µM
same,IC50,Mahlavu [3],2000 nM
same,IC50,SNU-475 [4],1900 nM
same,IC50,MCF-12A,2400 nM
same,IC50,MRC5,2700 nM
same,growth inhibition (GI),Huh-7 [5],Active
same,growth inhibition (GI),HepG2 [6],Active
same,growth inhibition (GI),Mahlavu [7],Active
same,growth inhibition (GI),SNU-475 [8],Active
same,Activity,HepG2 [9],Active
same,Activity,HepG2 [10],Active
same,Activity,SNU-475 [11],Active
same,Activity,SNU-475 [12],Active
same,Activity,SNU-475 [13],Active
same,Activity,HepG2 [14],Active
same,Activity,HepG2 [15],Active
same,Activity,HepG2 [16],Active
same,Activity,SNU-475 [17],Active
same,Activity,SNU-475 [18],Active
same,Activity,HepG2 [19],50%
same,Activity,SNU-475 [20],Active
same,inhibition,[21],50%
same,Activity,HepG2 [22],Active
same,fold change (FC),HepG2 [23],5 - 6
same,fold change (FC),SNU-475 [24],2
same,inhibition,[25],Active
same,inhibition,[26],Active
COc1ccc(OC)c(C(=O)/C=C/c2cn(-c3ccccc3)nc2-c2ccncc2)c1,IC50,Huh-7 [1],1700 nM
same,IC50,MCF7,1400 nM
same,IC50,HCT-116,900 nM
same,inhibition,Homo sapiens,inactive
same,IC50,HepG2 [2],4.8 µM
same,IC50,Mahlavu [3],1600 nM
same,IC50,SNU-475 [4],2000 nM
same,IC50,MCF-12A,3000 nM
same,IC50,MRC5,3100 nM
same,growth inhibition (GI),Huh-7 [5],Active
same,growth inhibition (GI),HepG2 [6],Active
same,growth inhibition (GI),Mahlavu [7],Active
same,growth inhibition (GI),SNU-475 [8],Active
same,Activity,HepG2 [9],Active
same,Activity,HepG2 [10],Active
same,Activity,SNU-475 [11],Active
same,Activity,SNU-475 [12],Active
same,Activity,SNU-475 [13],Active
same,Activity,HepG2 [14],Active
same,Activity,HepG2 [15],Active
same,Activity,HepG2 [16],Active
same,Activity,SNU-475 [17],Active
same,Activity,SNU-475 [18],Active
same,Activity,HepG2 [19],50%
same,Activity,SNU-475 [20],Active
same,inhibition,[21],50%
same,Activity,HepG2 [22],Active
same,fold change (FC),HepG2 [23],5 - 6
same,fold change (FC),SNU-475 [24],2
same,inhibition,[25],Active
same,inhibition,[26],Active
